Reference: publication PMC6347502 (Photochemistry and photobiology, 2018)
Several values for one entry are separate records, joined by “and”; a condition that tells them apart may be missing. Equal values may be shown once. Read-outs that look alike come from different tables or passages of the source.

Tests used:
[1] = test system: SK-MEL-28 malignant melanoma cells; test: Cytotoxicity and photocytotoxicity, resazurin cell viability, melanoma cells; assay type: cell-based, human
Method in brief: (§1)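 HL-60 cells (suspension, RPMI 1640 + 20% FBS) or SK-MEL-28 cells (adherent, EMEM + 10% FBS) were used in log phase at ≥93% viability and equilibrated for 3 h. Chloride salts were diluted in DPBS (1 nM–300 µM; DMSO <0.1%) and incubated 16 h at 37 °C, 5% CO₂. Cells were then kept dark or given 100 J cm⁻² of visible light (400–700 nm, 44 mW cm⁻²) or red LED light (625 nm, 52.5 mW cm⁻²). After 48 h, resazurin was added for 3 h; fluorescence ex 530/em 620 nm. Triplicate. EC50 from sigmoidal dose–response fit; PI = dark/light EC50.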

[2] = test system: HL-60 human promyelocytic leukemia cells; test: Cytotoxicity and photocytotoxicity, resazurin cell viability, leukemia cells; assay type: cell-based
Method in brief: as §1

[3] = Singlet oxygen sensitization quantum yield; assay type: physicochemical
[4] = Steady-state and time-resolved emission; assay type: physicochemical
Method in brief: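 PF₆⁻ salts, 5–20 µM, in MeCN argon-sparged in a long-stem cuvette, or as 4:1 EtOH:MeOH glass frozen in liquid N₂ (77 K). Quantum yields from corrected steady-state spectra relative to [Ru(bpy)₃](PF₆)₂ (0.095 deaerated MeCN at 298 K; 0.38 at 77 K). Lifetimes measured with nitrogen/dye laser excitation at 457 nm, monitored at emission maximum, stroboscopic detection.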

[5] = Nanosecond transient absorption lifetime; assay type: physicochemical; conditions: degassed MeCN
Method in brief: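 Nanosecond laser flash photolysis on MeCN solutions argon-purged for 45 min. Excitation was 355 nm from a Nd:YAG third harmonic (4.1 ns pulse, 1 Hz). Transient difference absorption spectra were recorded and lifetimes taken from signal decays.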

[6] = test system: pUC19 plasmid DNA; test: DNA photocleavage, plasmid gel mobility shift assay; assay type: biochemical; conditions: pUC19 20 μM NPs, visible light 14 J cm^−2
[7] = UV-vis absorption, molar extinction coefficient at 625 nm; assay type: physicochemical
Method in brief: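 PF₆⁻ salts in spectroscopic-grade MeCN. ε was taken from the slope of absorbance versus concentration over five concentrations, measured in duplicate.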

[8] = aerated MeCN; cited from earlier work
[9] = cited from earlier work

## F[P-](F)(F)(F)(F)F.F[P-](F)(F)(F)(F)F.[Ru+2].c1ccc(-c2ccccn2)nc1.c1ccc(-c2ccccn2)nc1.c1csc(-c2ccc(-c3cc4cccnc4c4ncccc34)s2)c1 [Compound 2, Ru(bpy)2(phen-2T)PF6]
[1]; ratio of dark to red-light (625 nm) EC50, SKMEL28
  PI red light, SKMEL28: 2
[1]; ratio of dark to visible-light EC50, SKMEL28
  PI (phototherapeutic index) visible light, SKMEL28: 150
[1]; read-out: EC50 dark, SKMEL28, SKMEL28, dark
  EC50: 32 ± 1 µM
[2]; ratio of dark to red-light (625 nm) EC50, HL60
  PI red light, HL60: 19
[2]; ratio of dark to visible-light EC50, HL60
  PI visible light, HL60: 835
[3]; air-saturated MeCN at 298 K, relative to [Ru(bpy)3](PF6)2
  ΦΔ (singlet oxygen quantum yield) 298 K: 0.78
[3]; air-saturated MeCN, room temperature
  1O2 quantum yield (ΦΔ): 74–78% and 78% and 74%
[4]; 77 K, EtOH:MeOH (4:1) glass
  τem 77 K: 6,600 ns
[4]; 77 K, EtOH:MeOH (4:1) glass, PF6 salt
  Φ (emission quantum yield) 77 K: 0.14
[4]; 298 K, argon-purged MeCN
  τem 298 K: 1,030 ns
[4]; 298 K, argon-purged MeCN, PF6 salt
  Φ (emission quantum yield) 298 K: 0.0092
[5]
  τTA, lifetime of nonemissive 3IL state: 43 μs
[6]
  MC:NP ratio for complete photocleavage (conversion of Form I to Form II DNA): 1
[7]
  molar absorptivity at 625 nm (ε625 nm): < 100 M⁻¹ cm⁻¹

## F[P-](F)(F)(F)(F)F.F[P-](F)(F)(F)(F)F.[Ru+2].c1ccc(-c2ccccn2)nc1.c1ccc(-c2ccccn2)nc1.c1ccc(-c2ccccn2)nc1 [[Ru(bpy)3](PF6)2]
[8]
  ΦΔ of standard: 0.56
[9]; 77 K in frozen 4:1 v/v EtOH:MeOH
  Φem reference value: 0.38
[9]; 298 K in aerated MeCN
  Φem reference value: 0.012
[9]; 298 K in deaerated MeCN
  Φem reference value: 0.095
[9]
  emission lifetime: 0.9 μs
